Compound activity: PubChem, Broad Institute
SR-BI HDL uptake: blocks mouse SR-BI lipid uptake from DiI-HDL; inhibition, % at 12.5 µM; Q61009; ldlA[mSR-BI] CHO cells, DiI-HDL uptake fluorescence, 3 h; AID 488896; hit rate 0.96% among 320,000;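 active = mean replicate inhibition of at least 70% and a set share of replicates each scoring 70 or more; inconclusive = meets just one of the two criteria; inactive = fails both criteria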;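 also: 0% = median of neutral control wells and 100% = median of positive control wells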
Target sequence (Q61009 whole entry, looked up): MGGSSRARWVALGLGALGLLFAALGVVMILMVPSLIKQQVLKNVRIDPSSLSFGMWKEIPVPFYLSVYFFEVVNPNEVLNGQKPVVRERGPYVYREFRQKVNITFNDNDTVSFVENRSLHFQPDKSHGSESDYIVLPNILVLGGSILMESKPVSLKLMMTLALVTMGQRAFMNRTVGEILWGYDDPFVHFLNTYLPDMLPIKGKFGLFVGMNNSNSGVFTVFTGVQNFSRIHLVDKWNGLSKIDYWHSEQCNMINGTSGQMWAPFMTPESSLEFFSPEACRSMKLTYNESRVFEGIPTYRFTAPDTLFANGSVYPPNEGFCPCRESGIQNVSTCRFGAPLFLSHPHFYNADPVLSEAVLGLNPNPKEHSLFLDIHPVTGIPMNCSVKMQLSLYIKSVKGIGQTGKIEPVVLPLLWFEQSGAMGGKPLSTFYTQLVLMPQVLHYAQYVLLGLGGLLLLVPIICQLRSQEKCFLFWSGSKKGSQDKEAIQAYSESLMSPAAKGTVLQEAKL
dFosB act-1: activators of mouse delta FosB homodimer; P13346; purified delta FosB, TAMRA-CDK5 oligo fluorescence polarization; percent of positive-control signal above neutral wells; activation, % at 25 µM; hit rate 0.99% among 340,000; AID 493131;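 active = mean activation above about 17%, with every replicate also reaching it, limit read from the data, passing the limit was not always enough; inconclusive = only one of the two conditions met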
SR-BI DiI-HDL act: enhances SR-BI lipid uptake from DiI-HDL. CHO ldlA[mSR-BI] cells, DiI-HDL uptake fluorescence, 3 h; 100 = double the neutral-control signal. activation, % at 12.5 µM. hit rate 0.096% among 320,000. AID 504775;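 active = mean replicate activation of at least 60% and every replicate at or above 60%; inconclusive = mean or all-replicate condition met, but not both; inactive = mean below 60% and not all replicates reaching 60%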;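 also: 0% = median plate neutral-control signal and 100% = twice that signal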
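System: CHO ldlA[mSR-BI] cells / Medium: HEPES-buffered (25 mM, pH 7.4) F12 plus 0.5% BSA / Probe or stimulus: labelled HDL, 10 µg/mL / Doses: single compound concentration, delivered by pin transfer / Schedule: 3 h, 37 °C / Measured by: DiI fluorescence, bottom read / Measure: cell-associated DiI fluorescence as measure of HDL uptake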
CDK5 inh: CDK5/p35 (human) kinase inhibition. AID 488839. hit rate 0.01% among 330,000. inhibition, % at 10 µM. Recombinant CDK5/p35, ADP-Glo luminescence, 60 min. Q00535+Q15078;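 active = highest replicate inhibition of at least 50% and at least 75% of replicates reaching 50%; inconclusive = only one of the two criteria met; inactive = both criteria failed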;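 also: plate controls were DMSO neutral control for no effect and GW8510 at 10 µM for full effect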
dFosB act-2: activators of mouse delta FosB homodimer DNA binding | 2,400 tested, under 10 active | purified delta FosB, TAMRA-CDK5 oligo fluorescence polarization; normalised: neutral wells 0, positive control 100 | shares compounds with dFosB act-1 | activation, % at 24.9 µM | AID 588690;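 active = highest replicate activation at or above 34% and every replicate reaching that threshold; inconclusive = meets only one of the two criteria; inactive = meets neither criterion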;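 also: higher polarization means more probe DNA bound by delta FosB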
Active calls of the source: *; ? = inconclusive; · = no result shown. Sampled rows, rich in hits. Any-hit rate of the full collection: about 2%.

SMILES | SR-BI HDL uptake | dFosB act-1 | SR-BI DiI-HDL act | CDK5 inh | dFosB act-2
O=C(CN1CCCCC1)Nc1c2c(nc3ccccc13)N(c1ccccc1)CC2 | -9 | 56* | 9 | 0 | -1
Cc1cc(C)nc(NC2=NCCN2C(=S)Nc2ccc(C)c(C)c2)n1 | 19 | -2 | -19 | 0 | ·
CN(C)CCCN1C(=O)c2cccc3c(Br)ccc(c23)C1=O | -26 | 32* | 26 | 1 | 3
COc1ccc(Br)cc1C(=O)Nc1ccc(N2CCN(S(C)(=O)=O)CC2)cc1 | · | -2 | · | 2 | ·
Cc1ccc(S(=O)(=O)N(C)c2ccc(OCC(=O)Nc3ccc(S(C)(=O)=O)cc3)cc2)cc1 | 9 | -8 | -9 | -2 | ·
Cc1cccc(NC(=O)CSc2nnnn2-c2ccc3c(c2)OCCO3)n1 | -6 | 0 | 6 | 0 | ·
Cc1cccc(C(=O)NC(=S)Nc2ccc3[nH]c(=O)[nH]c3c2)c1 | 8 | 13 | -8 | -1 | ·
Fc1ccc(NC(=S)NN=Cc2ccccc2Cl)cc1 | 18 | -3 | -18 | 0 | ·
COc1ccc(-n2c(=S)[nH]c3cc(C(=O)Nc4ccc(OC)c(OC)c4)ccc3c2=O)cc1 | -9 | 127* | 9 | 0 | 1
NC(=O)c1nsc(C(=O)N(c2cccc(O)c2)C(C(=O)NC2CCCC2)c2ccc(Cl)cc2)c1N (stereo not drawn) | -12 | 71* | 12 | -1 | 1
COc1ccc(S(=O)(=O)N(C)C[C@H]2Oc3c(NC(=O)Nc4ccc(C(F)(F)F)cc4)cccc3C(=O)N([C@H](C)CO)C[C@@H]2C)cc1 | -49 | 66* | 49 | -1 | 0
COc1ccc(/C(C)=N/NC(=O)c2nnn(-c3nonc3N)c2-c2cccs2)cc1 | 8 | 0 | -8 | 0 | ·
O=C(Cn1nc(C(=O)O)c2ccccc2c1=O)Nc1ccc(F)cc1F | · | 26* | · | -1 | 3
Cc1nc(NC(=O)/C=C/c2ccccc2)sc1C(=O)Nc1ccccc1Cl | 21 | 39* | -21 | 1 | 3
S=C(NCc1ccccc1)Nc1ccncc1 | -35 | 1 | 35 | 1 | ·
COc1ccc(Cc2nnc(NC(=O)c3cccc(F)c3)s2)cc1OC | -12 | 19* | 12 | 2 | 2
Cc1c(S(=O)(=O)NC2CCCCC2)c(=O)n(C)c(=O)n1C | -11 | -4 | 11 | 2 | ·
CN(C)CCCNC(=S)N(Cc1cccs1)Cc1cc2cc3c(cc2[nH]c1=O)OCCO3 | 4 | 32* | -4 | 1 | 5
CCNc1ccc(C(=O)OCC(=O)NCc2ccccc2Cl)cc1[N+](=O)[O-] | -3 | ? | 3 | 0 | ·
CC(NC(=O)Cn1cccc1C(=O)c1ccccc1)c1ccc2c(c1)OCCO2 (stereo not drawn) | -8 | -4 | 8 | 2 | ·
COc1ccc(/C=N/Nc2nc(Nc3ccccc3)nc(N3CCCC3)n2)cc1 | 62 | 47* | -62 | 2 | 1
Cn1cnnc1SC(C(=O)Nc1cc(Cl)cc(Cl)c1)c1ccccc1 (stereo not drawn) | -35 | 20* | 35 | 0 | 12
CCCc1nc2ccccc2c(=O)n1CC(=O)c1ccc(F)cc1 | -15 | -13 | 15 | 1 | ·
Cc1ccsc1C(=O)N1CCC(N2CCC(C(=O)NCC3CCCO3)CC2)CC1 (stereo not drawn) | 6 | 35* | -6 | 0 | 0
COc1cc(-c2nnc(COC(=O)c3nn(CC(C)C)c(=O)c4ccccc34)o2)cc(OC)c1OC | -14 | -16 | 14 | 3 | ·
SMILES | SR-BI HDL uptake | dFosB act-1 | SR-BI DiI-HDL act | CDK5 inh | dFosB act-2
CC(=O)Nc1ccc(Nc2cc(C)nc3c(-c4ccc(Cl)cc4)cnn23)cc1 | 12 | 18* | -12 | 0 | -7
CCN=C1S/C(=C\c2ccc(OCC)c(OC)c2)C(=O)N1CC | 65 | 1 | -65 | 0 | ·
CCOc1ccc(NC(=O)CCC(=O)NNC(=O)Nc2cccc(Cl)c2)cc1 | 15 | 34* | -15 | 0 | 1
COc1ccc(Cl)cc1NC(=O)Cn1nnc(C(=O)NCc2ccc3c(c2)OCO3)c1N | 22 | 39* | -22 | 1 | 0
Cc1nc2cc(N3CCOCC3)c(NC(=O)C3CC3)cc2c(=O)n1Cc1ccccc1 | -4 | -3 | 4 | -1 | ·
Cc1ccnc(NC(=O)c2cccc(NC(=O)c3ccc(Cl)c(Cl)c3)c2)c1 | ? | 48* | -74 | 0 | -2
COc1ccc(-c2sc3ccc(OC)cc3c2C#CCCO)cc1 | 46 | -4 | -46 | 2 | ·
CS(=O)(=O)c1ccc2nc(NC(=O)c3ccc(NS(=O)(=O)c4ccc(F)c(F)c4)cc3)sc2c1 | 28 | 35* | -28 | 0 | -1
O=C(N/N=C/c1ccccc1)c1ccc(NC(=O)c2ccc(F)cc2)cc1 | · | -7 | · | -1 | ·
CCOc1ccc(NC(=O)c2ccc(N3CC4CC(C3)c3cccc(=O)n3C4)c(N)c2)cc1 (stereo not drawn) | 4 | -9 | -4 | · | ·
COc1ccc(C(=O)Nc2cccc(-c3ccc4nncn4n3)c2)cc1OC | · | -8 | · | 1 | ·
Cc1sc2ncnc(SCC(=O)c3ccc(O)cc3O)c2c1C | · | 40* | · | 1 | 1
O=C(NCCc1ccc(Cl)cc1)C1CCC(CNc2nc(=S)[nH]c3ccccc23)CC1 (stereo not drawn) | 34 | 72* | -34 | -2 | 6
COc1ccc(CCN(C)C(=O)CN2C(=O)NC3(CCCc4ccccc43)C2=O)cc1OC (stereo not drawn) | 23 | -8 | -23 | 1 | ·
O=C1NC(=O)/C(=C\c2ccccc2OCc2ccc([N+](=O)[O-])cc2)N1 | 7 | 15 | -7 | -1 | ·
CC1CCCC(NC(=S)NC(=O)c2ccco2)C1C (stereo not drawn) | 0 | -5 | 0 | 0 | ·
O=[N+]([O-])c1cc2c(cc1/C=N/Nc1nc(Nc3ccccc3)nc(N3CCCCC3)n1)OCO2 | 68 | 38* | -68 | -1 | 0
COc1cc(NC(=O)N[C@@H](Cc2c[nH]c3ccccc23)C(=O)O)c(C(=O)O)cc1OC | -13 | -6 | 13 | -1 | ·
CCCn1c(N)c(C(=O)CSc2n[nH]c(-c3ccc(C)cc3)n2)c(=O)[nH]c1=O | 14 | 28* | -14 | -1 | -2
O=C(Nc1nc2ccc(SC(F)F)cc2s1)c1ccc(NS(=O)(=O)c2ccc(F)c(F)c2)cc1 | 44 | 38* | -43 | 2 | 5
CCc1nnc(NC(=O)c2ccc(-c3cccc(C(F)(F)F)c3)o2)s1 | 2 | 19* | -2 | 0 | 3
CCC(C)(C)C1CCC2(CC1)NC(=O)N(CC(=O)Nc1nc(-c3ccc(C)cc3)cs1)C2=O (stereo not drawn) | 28 | 34* | -28 | 1 | 5
O=C1COc2ccc(C(=O)COc3ccc([N+](=O)[O-])cc3)cc2N1 | · | 18* | · | -1 | 2
COc1ccc(C)cc1S(=O)(=O)N(C)CC(=O)N1CCCC1 | -20 | 2 | 20 | 0 | ·
